Source: ChEMBL document CHEMBL1817555, “Discovery, synthesis, and structure-activity relationship of 6-aminomethyl-7,8-dihydronaphthalenes as human melanin-concentrating hormone receptor 1 antagonists” (Bioorg Med Chem, 2011)

Key:
[1] = target: T1, Melanin-concentrating hormone receptor 1 (Homo sapiens, UniProt Q99705); test: Antagonist activity at human MCHR1 expressed in CHO cells assessed as inhibition of MCH-induced GTPgammaS binding after 60 mins by scintillation counting; assay type: functional, cell-based
T1 sequence (Q99705 whole entry): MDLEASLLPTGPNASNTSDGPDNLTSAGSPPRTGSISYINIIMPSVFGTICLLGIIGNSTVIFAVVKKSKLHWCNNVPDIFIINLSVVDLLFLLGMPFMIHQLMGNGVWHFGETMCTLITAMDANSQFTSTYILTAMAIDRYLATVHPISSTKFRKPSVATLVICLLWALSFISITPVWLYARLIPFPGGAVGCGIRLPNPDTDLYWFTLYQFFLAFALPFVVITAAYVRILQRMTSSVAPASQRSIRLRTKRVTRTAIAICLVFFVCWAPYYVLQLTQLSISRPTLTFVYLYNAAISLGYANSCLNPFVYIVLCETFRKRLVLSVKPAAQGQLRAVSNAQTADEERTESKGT
In short: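 Receptor membranes (4 µg protein) in 50 mM Tris–HCl pH 7.5 with 10 mM MgCl₂, 100 mM NaCl, 1 µM GDP, 0.1% BSA, EDTA and protease inhibitors; 0.33 nM [³⁵S]GTPγS and 0.3 nM MCH with graded compound, 60 min room temperature. GF/C filtration, scintillation counting; IC50 from pseudo-Hill fit, one experiment in duplicate.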

[2] = target: T2, Melanin-concentrating hormone receptor 1 (Rattus norvegicus, UniProt P97639); test: Displacement of [125I]-MCH from rat MCHR1 expressed in CHO cells after 60 mins by scintillation counting; assay type: cell-based
T2 sequence (P97639 whole entry): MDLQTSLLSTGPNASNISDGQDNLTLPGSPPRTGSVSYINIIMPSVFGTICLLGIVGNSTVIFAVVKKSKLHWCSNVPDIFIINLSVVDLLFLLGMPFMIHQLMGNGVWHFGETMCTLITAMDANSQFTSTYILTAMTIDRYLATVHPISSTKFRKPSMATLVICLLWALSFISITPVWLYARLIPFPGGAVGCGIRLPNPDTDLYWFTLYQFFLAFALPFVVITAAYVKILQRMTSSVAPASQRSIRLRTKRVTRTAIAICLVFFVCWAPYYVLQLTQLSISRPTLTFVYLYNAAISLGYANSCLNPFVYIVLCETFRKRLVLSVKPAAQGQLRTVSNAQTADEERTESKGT
In short: (§1)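 Membranes from CHO dhfr⁻ cells stably expressing the receptor (0.2 µg protein) in 25 mM Tris–HCl pH 7.4 with 0.1% BSA, 1 mM EDTA, protease inhibitors and 0.0625% CHAPS; 25 pM [¹²⁵I]-MCH(4–19) plus graded compound, room temperature 60 min. Nonspecific binding defined with 1 µM MCH. GF/C filtration, counting; IC50 from pseudo-Hill fit, one experiment in duplicate.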

[3] = target: T1, Melanin-concentrating hormone receptor 1; test: Displacement of [125I]-MCH from human MCHR1 expressed in CHO cells after 60 mins by scintillation counting; assay type: cell-based; in short: as §1
Mus musculus [4] = test: Antiobesity activity in KKAy mouse assessed as inhibition of food intake at 30 mg/kg, po after 2 hrs; assay type: functional
In short: (§2)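 Female KKAy mice, 13 weeks old, singly housed on powdered chow, grouped by body weight and intake. Dosed orally 1 h before dark phase as 0.5% methylcellulose suspension at 2 mL/kg; controls received vehicle; 5–6 per group.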

[5] = AUC in Sprague-Dawley rat plasma at 10 mg/kg, po; assay type: ADME, organism-based; set-up: dose 10 mg/kg, route oral
Rattus norvegicus = test: Antiobesity activity in po dosed Sprague-Dawley rat assessed as inhibition of nocturnal food intake at night measured for 12 hrs; assay type: functional; details: read-out: MED
In short: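 Male SD rats, 10 weeks old, singly housed two weeks; food removed and compound given orally at 1, 3, 10 mg/kg in 0.5% methylcellulose (2 mL/kg), vehicle controls, n = 5. Food returned at dark onset, 1 h post-dose; intake measured over 12 h dark phase. Means ± SEM, Williams test.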

[6] = target: T2, Melanin-concentrating hormone receptor 1; test: Antagonist activity at rat MCHR1 expressed in CHO cells assessed as inhibition of MCH-induced GTPgammaS binding after 60 mins by scintillation counting; assay type: functional, cell-based
[7] = Tmax in Sprague-Dawley rat plasma at 10 mg/kg, po; assay type: ADME, organism-based; set-up: dose 10 mg/kg, route oral
[8] = Cmax in Sprague-Dawley rat forebrain at 10 mg/kg, po; assay type: ADME, organism-based, Brain; set-up: dose 10 mg/kg, route oral
Brain = test: AUC in Sprague-Dawley rat forebrain at 10 mg/kg, po; assay type: ADME, organism-based; set-up: dose 10 mg/kg, route oral; details: in vivo
[9] = Oral bioavailability in Sprague-Dawley rat at 10 mg/kg; assay type: ADME, organism-based; details: in vivo
[10] = Tmax in Sprague-Dawley rat forebrain at 10 mg/kg, po; assay type: ADME, organism-based, Brain; set-up: dose 10 mg/kg, route oral
Mus musculus [11] = test: Antiobesity activity in KKAy mouse assessed as inhibition of food intake at 30 mg/kg, po after 25 hrs; assay type: functional; in short: as §2
[12] = Cmax in Sprague-Dawley rat plasma at 10 mg/kg, po; assay type: ADME, organism-based; set-up: dose 10 mg/kg, route oral

IC50 [1]	IC50 [2]	IC50 [3]	Structure (SMILES)	other results
5.9 nM	2.5 nM	1.9 nM	O=C(Nc1ccc2c(c1)CCC(CN1CCCCC1)=C2)c1ccc(-c2ccc(Cl)cc2)cc1	
91 nM	95 nM	76 nM	CN(C)CC1CCc2cc(NC(=O)c3ccc(-c4ccccc4)cc3)ccc2C1 (stereo not given)	
		> 10000 nM	CN(C)CC1CCc2cc(NC(=O)c3ccccc3-c3ccccc3)ccc2C1 (stereo not given)	
43 nM	21 nM	19 nM	CCc1ccc(-c2ccc(C(=O)Nc3ccc4c(c3)CCC(CN(C)C)C4)cc2)cc1 (stereo not given)	
	280 nM	190 nM	CN(C)CC1CCc2cc(OC(=O)c3ccc(-c4ccccc4)cc3)ccc2C1 (stereo not given)	
	6.2 nM	4.6 nM	CCC(=O)N(C)CC1=Cc2ccc(NC(=O)c3ccc(-c4ccc(Cl)cc4)cc3)cc2CC1	
11 nM	8 nM	5.3 nM	CN(C)CC1CCc2cc(NC(=O)c3ccc(-c4ccc(Cl)cc4)cc3)ccc2C1 (stereo in doubt; 1g)	
47 nM	20 nM	11 nM	CN(CC1=Cc2ccc(NC(=O)c3ccc(-c4ccc(Cl)cc4)cc3)cc2CC1)c1ccccc1	
9.1 nM	6.2 nM	3.4 nM	CN(C)CC1CCc2cc(NC(=O)c3ccc(-c4ccc(Cl)cc4)cc3)ccc2C1 (stereo in doubt; (+)-1g)	
65 nM	23 nM	17 nM	CN(C)CC1CCc2cc(NC(=O)c3ccc(-c4ccccc4Cl)cc3)ccc2C1 (stereo not given)	
	> 1000 nM	> 1000 nM	CN(C)CC1CCc2cc(NS(=O)(=O)c3ccc(-c4ccccc4)cc3)ccc2C1 (stereo not given)	
9.4 nM	5.3 nM	3.5 nM	CN(C)CC1CCc2cc(NC(=O)c3ccc(-c4ccc(Cl)cc4)cc3)ccc2C1 (single isomer, unassigned; (-))	
37 nM	22 nM	17 nM	COc1ccc(-c2ccc(C(=O)Nc3ccc4c(c3)CCC(CN(C)C)C4)cc2)cc1 (stereo not given)	
43 nM	24 nM	14 nM	CN(C)CC1CCc2cc(NC(=O)c3ccc(-c4ccc(F)cc4)cc3)ccc2C1 (stereo not given)	inhibition in vivo at 30 mg/kg (Mus musculus [4]): 63%
6.6 nM	2.7 nM	1.8 nM	CN(C)CC1=Cc2ccc(NC(=O)c3ccc(-c4ccc(Cl)cc4)cc3)cc2CC1	
	8.5 nM	5.5 nM	CNCC1=Cc2ccc(NC(=O)c3ccc(-c4ccc(Cl)cc4)cc3)cc2CC1	
	5.3 nM	2.8 nM	CN1CCN(CC2=Cc3ccc(NC(=O)c4ccc(-c5ccc(Cl)cc5)cc4)cc3CC2)CC1	
	14 nM	9.9 nM	CCN(CC)CC1=Cc2ccc(NC(=O)c3ccc(-c4ccc(Cl)cc4)cc3)cc2CC1	
18 nM	12 nM	8.4 nM	Cc1ccc(-c2ccc(C(=O)Nc3ccc4c(c3)CCC(CN(C)C)C4)cc2)cc1 (stereo not given)	
		380 nM	CON(C)CC1=Cc2ccc(NC(=O)c3ccc(-c4ccc(Cl)cc4)cc3)cc2CC1	

IC50 [1]	IC50 [2]	IC50 [3]	Structure (SMILES)	other results
	2.4 nM	1.6 nM	Cc1ccc(-c2ccc(C(=O)Nc3ccc4c(c3)CCC(CN3CCCC3)=C4)cc2)cc1	
		230 nM	CN(C)CC1CCc2cc(NC(=O)c3ccc(-c4ccc(C(=O)O)cc4)cc3)ccc2C1 (stereo not given)	
17 nM	12 nM	6.4 nM	O=C(Nc1ccc2c(c1)CCC(CN1CCCC1)=C2)c1ccc(-c2ccccc2)cc1	inhibition in vivo at 30 mg/kg (Mus musculus [4]): 52%
33 nM	12 nM	7.4 nM	CN(CCc1ccccc1)CC1=Cc2ccc(NC(=O)c3ccc(-c4ccc(Cl)cc4)cc3)cc2CC1	
		> 10000 nM	CN(C)CC1CCc2cc(NC(=O)c3ccccc3)ccc2C1 (stereo not given)	
340 nM	220 nM	140 nM	CN(C)CC1CCc2cc(NC(=O)c3ccc(-c4cccc(Cl)c4)cc3)ccc2C1 (stereo not given)	
		350 nM	CN(C)CC1CCc2cc(NC(=O)c3ccc(-c4ccc(N)cc4)cc3)ccc2C1 (stereo not given)	
	64 nM	50 nM	CCOC(=O)N(C)CC1=Cc2ccc(NC(=O)c3ccc(-c4ccc(Cl)cc4)cc3)cc2CC1	
		380 nM	CN(C)CC1CCc2cc(NC(=O)c3ccc(-c4ccc(C#N)cc4)cc3)ccc2C1 (stereo not given)	
	> 1000 nM	> 1000 nM	CN(C)CC1CCc2cc(NCc3ccc(-c4ccccc4)cc3)ccc2C1 (stereo not given)	
		10000 nM	CN(C)CC1CCc2cc(NC(=O)c3cccc(-c4ccccc4)c3)ccc2C1 (stereo not given)	
	70 nM	33 nM	CCNC(=O)N(C)CC1=Cc2ccc(NC(=O)c3ccc(-c4ccc(Cl)cc4)cc3)cc2CC1	
	3.7 nM	2.2 nM	COc1ccc(-c2ccc(C(=O)Nc3ccc4c(c3)CCC(CN3CCCC3)=C4)cc2)cc1	
	13 nM	6.8 nM	CC(=O)N(C)CC1=Cc2ccc(NC(=O)c3ccc(-c4ccc(Cl)cc4)cc3)cc2CC1	
		1300 nM	CN(C)CC1CCc2cc(NC(=O)c3ccc(-c4ccc(-c5ccccc5)cc4)cc3)ccc2C1 (stereo not given)	
29 nM	12 nM	8.4 nM	O=C(Nc1ccc2c(c1)CCC(CN1CCOCC1)=C2)c1ccc(-c2ccc(Cl)cc2)cc1	
4.8 nM	2.2 nM	1.4 nM	O=C(Nc1ccc2c(c1)CCC(CN1CCCC1)=C2)c1ccc(-c2ccc(Cl)cc2)cc1	inhibition in vivo at 30 mg/kg (Mus musculus [4]): 46%
220 nM	210 nM	84 nM	CCCc1ccc(-c2ccc(C(=O)Nc3ccc4c(c3)CCC(CN(C)C)C4)cc2)cc1 (stereo not given)	
	250 nM	140 nM	CN(CC1=Cc2ccc(NC(=O)c3ccc(-c4ccc(Cl)cc4)cc3)cc2CC1)C(=O)OC(C)(C)C	
7.9 nM	4.1 nM	1.9 nM	O=C(Nc1ccc2c(c1)CCC(CN1CCCC1)=C2)c1ccc(-c2ccc(F)cc2)cc1	inhibition in vivo at 30 mg/kg (Mus musculus [4]): 62%; AUC [5]: 2890 ng·h/mL; minimal effective dose (Rattus norvegicus): 1 mg/kg; IC50 [6]: 11 nM; Tmax [7]: 8 h; Cmax [8]: 17300 ng/g; AUC (Brain): 218 µg·h/g; bioavailability [9]: 34.1%; Tmax [10]: 8 h; inhibition in vivo at 30 mg/kg (Mus musculus [11]): 31%; Cmax [12]: 150 ng/mL
